NF-kB expr up: raises NF-kB expression in human neuronal cells; NF-kB reporter expression; stronger effect = higher value; fold change at 12.5 µM; 1.6% of 190,000 active; in the data active means fold change above about 3.3
Wee1 stabilizer: inhibitors of human Wee1 degradation. 1.2% of 220,000 active. reporter increase, % at 5 µM. HeLa Luc-Wee1K328M stability, luciferase luminescence; 100% = proteasome inhibitor MG132 effect. P30291. AID 1321;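 active means activation above the mean of all tested compounds plus 3 SD, set per screening run, cut at about 8.8% in these data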;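 further: cells exposed to compound for 20 h before luminescence read; 0% = DMSO alone and 100% = MG132 at 30 µM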
MDM2 E3 inh: blocks human Mdm2 ubiquitin ligase activity; AID 1230; 0.11% of 210,000 active; signal enhancement, % at 5 µM; Q00987; cell-based MDM2 ubiquitination luciferase reporter, 2 h; 0 = plate control, 100 = twice control, blank-subtracted;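 active means signal enhancement of 30% or more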;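 further: luminescence tracks abundance of the self-degrading MDM2-luciferase fusion protein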
Target sequence (Q00987 whole entry, looked up, the tested form may be a part): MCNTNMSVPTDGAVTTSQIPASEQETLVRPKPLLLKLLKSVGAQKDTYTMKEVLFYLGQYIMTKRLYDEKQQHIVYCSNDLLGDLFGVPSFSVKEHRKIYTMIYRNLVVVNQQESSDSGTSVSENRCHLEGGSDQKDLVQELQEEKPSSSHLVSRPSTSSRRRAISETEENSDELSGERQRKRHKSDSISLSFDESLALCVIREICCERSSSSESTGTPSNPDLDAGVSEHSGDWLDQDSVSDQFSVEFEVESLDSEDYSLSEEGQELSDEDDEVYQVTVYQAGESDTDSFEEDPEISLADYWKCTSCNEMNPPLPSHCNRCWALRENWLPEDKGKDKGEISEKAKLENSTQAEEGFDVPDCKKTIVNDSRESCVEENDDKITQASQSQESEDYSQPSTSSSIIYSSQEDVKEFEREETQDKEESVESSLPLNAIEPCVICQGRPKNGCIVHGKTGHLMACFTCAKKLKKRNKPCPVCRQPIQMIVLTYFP
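Timing – 2 h compound exposure at 37 °C · Assay system – mammalian cells stably expressing self-ubiquitinating, self-degrading MDM2 E3–luciferase fusion · Amount – 2000 cells seeded into each well · Measure – % luminescence enhancement versus blank-corrected plate control mean · Measured by – SteadyLite luminescence, 15 min reagent step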
STAT1 act: STAT1 signaling activation | NIH 3T3 STAT1-luciferase reporter, IFN-gamma, luminescence; 100% = IFN-gamma alone, no compound | activation (% of control), % at 5.5 µM | 2.6% of 200,000 active | AID 932;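 active means activation above the screen-wide mean activation plus 3 SD, cut at about 130% in these data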;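 further: raw ratio to IFN-gamma control signal so 100% means no change and 0% no light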
p97 ATPase inh: inhibitors of human p97 ATPase; recombinant p97 ATPase, Kinase-Glo ATP luminescence, 3 h; inhibition, % at 8 µM; 0.42% of 220,000 active; AID 1481; in the data active means inhibition above about 15%;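 further: 0% = DMSO vehicle and 100% = wells lacking enzyme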
APP 5'UTR act: activates APP 5'UTR luciferase reporter. SH-SY5Y APP 5'UTR luciferase reporter, luminescence; zero percent = DMSO vehicle wells. 1% of 190,000 active. activation, % at 2 µM. AID 1276;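 active means activation above a set limit, based on mean plus 3 SD of controls, cut at about 140% in these data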
* hit, by the source's call. The list is not random: actives were taken first. Their share in the collection is about 4.6%.

Screening CCc1ccc(NC(=O)CSCc2ccc(C(=O)O)cc2)cc1 returned Wee1 stabilizer -1, STAT1 act 109, p97 ATPase inh 7 and APP 5'UTR act 1.
`N#CC1=C2C=CC=CN2CC1=O` gave NF-kB expr up 1.1, Wee1 stabilizer -2, MDM2 E3 inh 9, STAT1 act 144*, p97 ATPase inh 2 and APP 5'UTR act 25.
Screening Cc1occc1C(=O)N/N=C/C=C/c1ccccc1[N+](=O)[O-] returned NF-kB expr up 1.3, Wee1 stabilizer 1, MDM2 E3 inh -3, STAT1 act 114, p97 ATPase inh 2 and APP 5'UTR act 8.
For CN(Cc1nccn1C)C(=O)CC1C(=O)NCCN1CC(c1ccccc1)c1ccccc1 (centres undefined) the results were NF-kB expr up 1.1, Wee1 stabilizer -1, MDM2 E3 inh 11, STAT1 act 99, p97 ATPase inh 8 and APP 5'UTR act -10.
For Cc1ccc(NC(=O)Nc2cccs2)cc1 the results were NF-kB expr up 2.2, Wee1 stabilizer 2, MDM2 E3 inh 2, STAT1 act 115, p97 ATPase inh 5 and APP 5'UTR act 95.
For CC(C)P(=O)(c1cccc(C(=O)O)c1)C(C)C the results were NF-kB expr up 1.4, Wee1 stabilizer -2, MDM2 E3 inh -6, STAT1 act 100, p97 ATPase inh 8 and APP 5'UTR act 6.
Screening C=CCc1ccc(O)c(-c2cc(CC=C)ccc2O)c1 returned NF-kB expr up 1, Wee1 stabilizer 10*, MDM2 E3 inh 9, STAT1 act 99, p97 ATPase inh 1 and APP 5'UTR act -6.
`CC(C)C(=O)Nc1ccc(-c2nc3cccnc3o2)cc1` gave NF-kB expr up 2.7, Wee1 stabilizer 0, MDM2 E3 inh -7, STAT1 act 147*, p97 ATPase inh 1 and APP 5'UTR act 151*.
COc1ccc2c(c1)OC/C(=C/c1cccs1)C2=O was read as NF-kB expr up 6.9*, Wee1 stabilizer 2, MDM2 E3 inh -22, STAT1 act 147*, p97 ATPase inh 6 and APP 5'UTR act 131.
`C/C(=N\Nc1cccc2cccnc12)c1ccc(C)cc1` gave NF-kB expr up 4.2*, Wee1 stabilizer 7, MDM2 E3 inh -32, STAT1 act 137*, p97 ATPase inh 0 and APP 5'UTR act 137*.
Cc1cc(N)n(-c2nc3ccccc3s2)n1 was read as NF-kB expr up 4.5*, Wee1 stabilizer 3, MDM2 E3 inh -21, STAT1 act 122, p97 ATPase inh -5 and APP 5'UTR act 113.
O=C(CCNS(=O)(=O)c1ccc(Br)s1)NCc1ccc2c(c1)OCO2 was read as NF-kB expr up 1.1, Wee1 stabilizer 9, MDM2 E3 inh -3, STAT1 act 94, p97 ATPase inh 0 and APP 5'UTR act 14.
`O=C(NCCN1CCOCC1)c1cc(-c2ccc(Br)cc2)on1` gave NF-kB expr up 0.93, Wee1 stabilizer -1, MDM2 E3 inh 3, STAT1 act 99, p97 ATPase inh 7 and APP 5'UTR act 2.
`Cc1ccc(C)c(Nc2nc(N)c3ccccc3n2)c1` gave NF-kB expr up 1.1, Wee1 stabilizer 2, MDM2 E3 inh -24, STAT1 act 124, p97 ATPase inh 0 and APP 5'UTR act 184*.
Screening CC(C)c1cc(C(=O)Nc2ccc3c(c2)OCO3)no1 returned NF-kB expr up 6.4*, Wee1 stabilizer -1, MDM2 E3 inh -23, STAT1 act 116, p97 ATPase inh 2 and APP 5'UTR act 145*.
`O=C(Cn1nnc2ccccc21)OCc1ccccc1` gave NF-kB expr up 1.1, Wee1 stabilizer 1, MDM2 E3 inh -27, STAT1 act 102, p97 ATPase inh 4 and APP 5'UTR act -14.
For O=c1[nH]c(CSc2ccccn2)nc2ccccc12 the results were NF-kB expr up 2.9, Wee1 stabilizer -2, MDM2 E3 inh -8, STAT1 act 135*, p97 ATPase inh 4 and APP 5'UTR act 123.
`Cc1nnc(SCC(=O)NCc2ccc3c(c2)OCO3)s1` gave NF-kB expr up 1.3, Wee1 stabilizer 9.5*, MDM2 E3 inh 3, STAT1 act 100, p97 ATPase inh 2 and APP 5'UTR act 2.
`CN(C)c1cccc2c1c(NC(=O)c1ccc(Cl)cc1)nn2C` gave Wee1 stabilizer -1, MDM2 E3 inh -6 and p97 ATPase inh 3.
Screening Cn1c(=O)c(/C=C/c2ccc(F)cc2)nc2ccccc21 returned NF-kB expr up 1.9, Wee1 stabilizer -3, MDM2 E3 inh -16, STAT1 act 120, p97 ATPase inh -1 and APP 5'UTR act 38.
For O=C(OCc1nnc(-c2ccccc2)o1)C12CC3CC(CC(Br)(C3)C1)C2 the results were NF-kB expr up 0.9, Wee1 stabilizer 9.6*, MDM2 E3 inh 3, STAT1 act 106, p97 ATPase inh -11 and APP 5'UTR act 63.
Cc1cc(N)n2ncc(-c3ccc(F)cc3)c2n1 was read as NF-kB expr up 1.7, Wee1 stabilizer -2, MDM2 E3 inh -3, STAT1 act 140*, p97 ATPase inh 8 and APP 5'UTR act 84.
Screening Cc1cccc2c1N(CCOc1ccccc1Cl)C(=O)C2=O returned NF-kB expr up 3.7*, Wee1 stabilizer 0, MDM2 E3 inh -11, STAT1 act 105, p97 ATPase inh -1 and APP 5'UTR act -8.
Screening Cc1ccc(C(=O)CSc2cnc3ccccc3n2)cc1C returned NF-kB expr up 1, Wee1 stabilizer -3, MDM2 E3 inh -22, STAT1 act 118, p97 ATPase inh -4 and APP 5'UTR act 154*.
Cc1cc(/C=C2/NC(=O)N(Cc3ccccc3F)C2=O)c(C)n1C(C)C was read as NF-kB expr up 0.99, Wee1 stabilizer 0, MDM2 E3 inh 16, STAT1 act 100, p97 ATPase inh 1 and APP 5'UTR act 2.
COc1ccc2[nH]c(-c3cccc(F)c3)cc(=O)c2c1 was read as NF-kB expr up 5.5*, Wee1 stabilizer -3, STAT1 act 128, p97 ATPase inh 7 and APP 5'UTR act -93.
For CCCCNC(=O)c1cc(-c2ccc(OC)cc2)on1 the results were NF-kB expr up 3.6*, Wee1 stabilizer 4, MDM2 E3 inh -28, STAT1 act 120, p97 ATPase inh -2 and APP 5'UTR act 35.
O=C(Nc1nc(-c2ccc(Cl)cc2Cl)cs1)C1CCCO1 (centres undefined) was read as NF-kB expr up 1.4, Wee1 stabilizer 8, MDM2 E3 inh -5, STAT1 act 102, p97 ATPase inh -3 and APP 5'UTR act -1.
Cc1ccc(O)c(-c2cc(-c3cccc(F)c3)n[nH]2)c1 was read as NF-kB expr up 5*, Wee1 stabilizer 2, MDM2 E3 inh -19, STAT1 act 93, p97 ATPase inh -1 and APP 5'UTR act 43.
For COc1cc(SC)ccc1C(=O)NCCOc1ccc(F)cc1 the results were NF-kB expr up 3.2, Wee1 stabilizer 10*, MDM2 E3 inh -17, STAT1 act 135*, p97 ATPase inh -3 and APP 5'UTR act 53.

From PubChem BioAssay
